Test results taken from ChEMBL document CHEMBL5653631, “A Potent and Selective ULK1 Inhibitor Suppresses Autophagy and Sensitizes Cancer Cells to Nutrient Stress” (iScience, 2018).
One block for each compound: values may come before it.

What was measured:
[1] = target: Cyclin-dependent kinase 18 (Homo sapiens) (UniProt Q07002); assay: Inhibition of human recombinant PCTAIRE3 at 500 nM in presence of ATP by radiometric assay relative to control
[2] = target: RAC-alpha serine/threonine-protein kinase (Homo sapiens) (UniProt P31749); assay: Inhibition of human recombinant AKT1 at 500 nM related to control ULK1
[3] = target: Tyrosine-protein kinase Fgr (Homo sapiens) (UniProt P09769); assay: Inhibition of human recombinant FGR at 500 nM in presence of ATP by radiometric assay relative to control
[4] = target: Insulin-like growth factor 1 receptor (Homo sapiens) (UniProt P08069); assay: Inhibition of human recombinant IGF1R at 40 nM related to control ULK1
Sequence of Insulin-like growth factor 1 receptor (Homo sapiens) (P08069 31-736 limits assumed): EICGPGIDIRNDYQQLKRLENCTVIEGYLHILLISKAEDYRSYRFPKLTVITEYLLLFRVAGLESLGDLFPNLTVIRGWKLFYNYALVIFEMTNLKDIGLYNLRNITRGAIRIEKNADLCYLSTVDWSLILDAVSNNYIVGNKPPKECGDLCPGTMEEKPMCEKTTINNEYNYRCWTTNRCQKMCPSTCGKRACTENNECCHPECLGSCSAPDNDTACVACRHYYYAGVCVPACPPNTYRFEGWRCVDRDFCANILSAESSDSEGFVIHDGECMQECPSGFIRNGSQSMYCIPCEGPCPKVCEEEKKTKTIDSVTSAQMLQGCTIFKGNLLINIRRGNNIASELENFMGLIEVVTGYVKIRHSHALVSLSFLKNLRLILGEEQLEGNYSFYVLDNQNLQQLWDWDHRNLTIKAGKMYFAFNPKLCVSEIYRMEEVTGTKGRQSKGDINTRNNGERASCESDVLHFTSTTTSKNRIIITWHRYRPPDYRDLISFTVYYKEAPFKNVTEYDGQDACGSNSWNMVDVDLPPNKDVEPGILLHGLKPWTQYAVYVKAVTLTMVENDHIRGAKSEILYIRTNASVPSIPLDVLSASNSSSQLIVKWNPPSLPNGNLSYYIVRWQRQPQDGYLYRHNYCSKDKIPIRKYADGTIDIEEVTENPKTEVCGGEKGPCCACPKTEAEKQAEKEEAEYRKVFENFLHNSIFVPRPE
Sequence of Insulin-like growth factor 1 receptor (Homo sapiens) (P08069 741-1367 limits assumed): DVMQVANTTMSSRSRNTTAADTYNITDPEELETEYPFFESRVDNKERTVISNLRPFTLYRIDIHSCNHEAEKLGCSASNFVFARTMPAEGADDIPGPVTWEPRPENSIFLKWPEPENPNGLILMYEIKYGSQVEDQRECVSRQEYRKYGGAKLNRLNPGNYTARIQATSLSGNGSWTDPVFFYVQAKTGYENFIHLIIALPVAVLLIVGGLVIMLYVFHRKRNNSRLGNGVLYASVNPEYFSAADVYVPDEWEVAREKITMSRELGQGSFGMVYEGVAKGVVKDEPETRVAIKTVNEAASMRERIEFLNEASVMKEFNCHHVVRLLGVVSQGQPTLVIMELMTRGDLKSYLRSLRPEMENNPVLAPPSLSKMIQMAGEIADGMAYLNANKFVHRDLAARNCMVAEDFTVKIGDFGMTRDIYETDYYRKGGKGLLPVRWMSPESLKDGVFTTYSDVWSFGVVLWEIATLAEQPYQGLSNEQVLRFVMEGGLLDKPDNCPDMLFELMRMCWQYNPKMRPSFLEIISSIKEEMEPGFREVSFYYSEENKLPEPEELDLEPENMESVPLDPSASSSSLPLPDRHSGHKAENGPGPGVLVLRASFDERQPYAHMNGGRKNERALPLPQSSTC

[5] = target: T1, Interleukin-1 receptor-associated kinase 4 (Homo sapiens) (UniProt Q9NWZ3); assay: Inhibition of human recombinant IRAK4 at 40 nM in presence of ATP by radiometric assay relative to control
T1 sequence (whole entry): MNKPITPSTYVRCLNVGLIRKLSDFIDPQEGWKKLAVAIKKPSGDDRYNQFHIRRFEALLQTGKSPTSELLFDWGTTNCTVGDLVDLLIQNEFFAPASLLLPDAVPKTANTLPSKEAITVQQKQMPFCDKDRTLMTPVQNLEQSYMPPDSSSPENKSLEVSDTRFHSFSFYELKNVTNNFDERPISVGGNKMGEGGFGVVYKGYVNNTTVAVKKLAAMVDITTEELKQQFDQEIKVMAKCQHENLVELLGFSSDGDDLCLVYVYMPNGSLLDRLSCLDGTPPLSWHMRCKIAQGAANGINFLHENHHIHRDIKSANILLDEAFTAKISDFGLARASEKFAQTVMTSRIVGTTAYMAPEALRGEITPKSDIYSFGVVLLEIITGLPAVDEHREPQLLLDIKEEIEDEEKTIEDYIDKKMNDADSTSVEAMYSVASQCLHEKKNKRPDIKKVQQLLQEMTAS

[6] = target: Calcium/calmodulin-dependent protein kinase type 1D (Homo sapiens) (UniProt Q8IU85); assay: Inhibition of human recombinant CaMK1d at 40 nM related to control ULK1
[7] = target: Tyrosine-protein kinase Yes (Homo sapiens) (UniProt P07947); assay: Inhibition of human recombinant YES at 40 nM in presence of ATP by radiometric assay relative to control
[8] = target: NT-3 growth factor receptor (Homo sapiens) (UniProt Q16288); assay: Inhibition of human recombinant TRKC at 40 nM in presence of ATP by radiometric assay relative to control
[9] = target: Bone morphogenetic protein receptor type-1B (Homo sapiens) (UniProt O00238); assay: Inhibition of human recombinant BMPR1B at 40 nM in presence of ATP by radiometric assay relative to control
Sequence of Bone morphogenetic protein receptor type-1B (Homo sapiens) (O00238 whole entry): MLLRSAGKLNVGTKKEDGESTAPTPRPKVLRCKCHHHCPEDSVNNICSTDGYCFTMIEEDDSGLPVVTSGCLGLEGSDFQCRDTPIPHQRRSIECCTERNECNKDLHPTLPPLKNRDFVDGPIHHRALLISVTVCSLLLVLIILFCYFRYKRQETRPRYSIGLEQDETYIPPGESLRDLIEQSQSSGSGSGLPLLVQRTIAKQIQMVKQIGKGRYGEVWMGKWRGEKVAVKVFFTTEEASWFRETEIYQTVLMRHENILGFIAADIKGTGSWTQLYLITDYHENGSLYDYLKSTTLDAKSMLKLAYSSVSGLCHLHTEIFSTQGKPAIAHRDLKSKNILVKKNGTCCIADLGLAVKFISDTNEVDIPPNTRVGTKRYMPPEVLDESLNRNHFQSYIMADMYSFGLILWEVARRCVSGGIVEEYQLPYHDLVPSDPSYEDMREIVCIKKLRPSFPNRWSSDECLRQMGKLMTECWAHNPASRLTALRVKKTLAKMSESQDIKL
In short: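 Part of a radiometric in vitro activity panel of 327 recombinant human kinases. Each kinase was tested in duplicate at one inhibitor concentration. Activity remaining was expressed as a percentage of the vehicle control, and percent inhibition was taken as 100 minus that value.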

[10] = target: Serine/threonine-protein kinase N2 (Homo sapiens) (UniProt Q16513); assay: Inhibition of human recombinant PKN2 at 15 nM related to control ULK1
[11] = target: T2, Dual specificity tyrosine-phosphorylation-regulated kinase 3 (Homo sapiens) (UniProt O43781); assay: Inhibition of human recombinant DYRK3 at 15 nM in presence of ATP by radiometric assay relative to control
T2 sequence (whole entry): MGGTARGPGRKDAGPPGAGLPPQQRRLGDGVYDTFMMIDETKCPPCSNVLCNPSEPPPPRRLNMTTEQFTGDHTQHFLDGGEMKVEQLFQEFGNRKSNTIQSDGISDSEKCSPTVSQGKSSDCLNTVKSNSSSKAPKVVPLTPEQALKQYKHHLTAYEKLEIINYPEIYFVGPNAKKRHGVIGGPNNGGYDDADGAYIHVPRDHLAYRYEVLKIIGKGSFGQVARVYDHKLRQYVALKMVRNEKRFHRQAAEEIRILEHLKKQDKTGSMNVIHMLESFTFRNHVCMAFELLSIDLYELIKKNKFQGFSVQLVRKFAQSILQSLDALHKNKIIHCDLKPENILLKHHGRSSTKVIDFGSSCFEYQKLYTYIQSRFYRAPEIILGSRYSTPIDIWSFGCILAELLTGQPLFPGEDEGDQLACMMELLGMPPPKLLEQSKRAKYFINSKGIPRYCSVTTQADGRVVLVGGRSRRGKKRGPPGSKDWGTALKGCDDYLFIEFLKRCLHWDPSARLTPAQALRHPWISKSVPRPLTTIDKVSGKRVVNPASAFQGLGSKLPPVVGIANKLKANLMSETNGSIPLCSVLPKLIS

[12] = target: Ribosomal protein S6 kinase alpha-4 (Homo sapiens) (UniProt O75676); assay: Inhibition of human recombinant MSK2 at 15 nM related to control ULK1
Sequence of Ribosomal protein S6 kinase alpha-4 (Homo sapiens) (O75676 whole entry, looked up): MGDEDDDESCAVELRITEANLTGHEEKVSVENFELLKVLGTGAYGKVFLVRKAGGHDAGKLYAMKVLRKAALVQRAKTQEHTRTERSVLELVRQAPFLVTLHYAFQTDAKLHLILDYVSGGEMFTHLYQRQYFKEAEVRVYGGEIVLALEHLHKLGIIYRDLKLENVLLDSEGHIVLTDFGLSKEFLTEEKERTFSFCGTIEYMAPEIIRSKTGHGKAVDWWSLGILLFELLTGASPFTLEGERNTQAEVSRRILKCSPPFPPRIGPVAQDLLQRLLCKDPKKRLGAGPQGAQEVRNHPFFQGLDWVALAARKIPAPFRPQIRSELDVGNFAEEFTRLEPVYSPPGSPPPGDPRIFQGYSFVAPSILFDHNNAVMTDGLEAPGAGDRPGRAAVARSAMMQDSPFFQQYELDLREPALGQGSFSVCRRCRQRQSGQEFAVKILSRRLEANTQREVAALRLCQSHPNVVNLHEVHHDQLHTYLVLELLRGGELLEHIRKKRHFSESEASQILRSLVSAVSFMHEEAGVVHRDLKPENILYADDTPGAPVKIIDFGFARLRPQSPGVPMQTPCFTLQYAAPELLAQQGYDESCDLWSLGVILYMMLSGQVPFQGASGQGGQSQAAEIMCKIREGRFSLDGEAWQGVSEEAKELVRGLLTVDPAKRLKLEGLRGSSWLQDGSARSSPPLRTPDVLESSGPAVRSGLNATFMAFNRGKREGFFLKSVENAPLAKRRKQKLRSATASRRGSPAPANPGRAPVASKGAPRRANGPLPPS

[13] = target: Insulin receptor (Homo sapiens) (UniProt P06213); assay: Inhibition of human recombinant INSR at 15 nM in presence of ATP by radiometric assay relative to control
Sequence of Insulin receptor (Homo sapiens) (P06213 28-758 limits assumed): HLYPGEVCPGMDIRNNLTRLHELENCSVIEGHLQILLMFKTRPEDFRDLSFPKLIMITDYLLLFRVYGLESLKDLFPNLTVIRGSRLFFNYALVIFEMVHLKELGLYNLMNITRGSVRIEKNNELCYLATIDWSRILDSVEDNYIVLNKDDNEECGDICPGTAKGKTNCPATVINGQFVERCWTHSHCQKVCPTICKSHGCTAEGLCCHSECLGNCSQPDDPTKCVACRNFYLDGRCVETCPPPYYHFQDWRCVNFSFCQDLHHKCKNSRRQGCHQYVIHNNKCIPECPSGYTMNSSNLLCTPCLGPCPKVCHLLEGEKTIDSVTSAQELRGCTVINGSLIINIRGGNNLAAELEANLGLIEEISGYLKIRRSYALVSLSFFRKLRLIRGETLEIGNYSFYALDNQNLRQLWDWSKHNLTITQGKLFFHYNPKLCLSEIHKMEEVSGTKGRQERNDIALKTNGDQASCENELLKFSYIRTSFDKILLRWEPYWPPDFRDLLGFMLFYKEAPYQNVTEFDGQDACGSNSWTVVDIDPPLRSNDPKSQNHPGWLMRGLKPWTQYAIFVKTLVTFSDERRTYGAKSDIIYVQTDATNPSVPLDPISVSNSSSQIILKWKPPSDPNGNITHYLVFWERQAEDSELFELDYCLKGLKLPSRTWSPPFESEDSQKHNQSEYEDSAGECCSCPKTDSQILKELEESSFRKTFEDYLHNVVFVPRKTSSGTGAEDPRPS
Sequence of Insulin receptor (Homo sapiens) (P06213 763-1382 limits assumed): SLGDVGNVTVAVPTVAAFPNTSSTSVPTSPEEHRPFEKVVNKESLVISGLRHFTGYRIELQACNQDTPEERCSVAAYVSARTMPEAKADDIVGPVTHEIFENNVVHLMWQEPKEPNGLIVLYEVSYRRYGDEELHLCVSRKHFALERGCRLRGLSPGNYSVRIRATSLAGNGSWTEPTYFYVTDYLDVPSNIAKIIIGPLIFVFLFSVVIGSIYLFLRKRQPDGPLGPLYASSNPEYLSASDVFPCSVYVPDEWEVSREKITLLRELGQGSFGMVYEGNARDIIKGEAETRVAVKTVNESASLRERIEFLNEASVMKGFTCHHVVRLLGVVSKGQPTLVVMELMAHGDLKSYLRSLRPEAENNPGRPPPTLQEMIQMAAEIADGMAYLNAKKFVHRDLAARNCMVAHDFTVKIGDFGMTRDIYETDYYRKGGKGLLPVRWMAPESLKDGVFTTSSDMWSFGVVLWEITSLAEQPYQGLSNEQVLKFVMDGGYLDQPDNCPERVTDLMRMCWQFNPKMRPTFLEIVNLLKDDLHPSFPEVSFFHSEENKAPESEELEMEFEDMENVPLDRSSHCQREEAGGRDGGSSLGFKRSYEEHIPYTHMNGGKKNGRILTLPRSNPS

[14] = target: Calcium/calmodulin-dependent protein kinase kinase 2 (Homo sapiens) (UniProt Q96RR4); assay: Inhibition of human recombinant CaMKK2 at 15 nM related to control ULK1
Sequence of Calcium/calmodulin-dependent protein kinase kinase 2 (Homo sapiens) (Q96RR4 2-588 limits assumed): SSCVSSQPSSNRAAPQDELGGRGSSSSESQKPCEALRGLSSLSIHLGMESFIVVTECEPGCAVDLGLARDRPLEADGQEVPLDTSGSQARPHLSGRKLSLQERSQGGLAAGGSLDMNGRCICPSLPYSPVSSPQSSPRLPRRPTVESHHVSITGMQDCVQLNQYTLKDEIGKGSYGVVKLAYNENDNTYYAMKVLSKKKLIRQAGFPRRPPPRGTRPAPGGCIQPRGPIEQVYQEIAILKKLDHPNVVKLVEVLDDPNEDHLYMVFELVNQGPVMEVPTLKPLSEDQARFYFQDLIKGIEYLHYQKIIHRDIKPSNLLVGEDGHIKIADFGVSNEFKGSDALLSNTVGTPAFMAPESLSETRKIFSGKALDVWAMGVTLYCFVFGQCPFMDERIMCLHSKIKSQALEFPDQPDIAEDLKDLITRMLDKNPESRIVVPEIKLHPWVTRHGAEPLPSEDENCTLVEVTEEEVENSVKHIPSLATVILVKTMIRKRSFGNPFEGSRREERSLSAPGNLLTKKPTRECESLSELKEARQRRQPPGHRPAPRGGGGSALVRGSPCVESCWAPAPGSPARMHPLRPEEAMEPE

[15] = target: Serine/threonine-protein kinase ULK1 (Homo sapiens, UniProt O75385); assay: Inhibition of human ULK1
[16] = target: Rho-associated protein kinase 2 (Homo sapiens) (UniProt O75116); assay: Inhibition of human recombinant ROCK2 at 15 nM related to control ULK1
[17] = target: Cyclin-dependent kinase 18 (Homo sapiens) (UniProt Q07002); assay: Inhibition of human recombinant PCTAIRE3 at 15 nM related to control ULK1
[18] = target: Serine/threonine-protein kinase PAK 6 (Homo sapiens) (UniProt Q9NQU5); assay: Inhibition of human recombinant PAK6 at 15 nM related to control ULK1

Sequence of Cyclin-dependent kinase 18 (Homo sapiens) (Q07002 whole entry): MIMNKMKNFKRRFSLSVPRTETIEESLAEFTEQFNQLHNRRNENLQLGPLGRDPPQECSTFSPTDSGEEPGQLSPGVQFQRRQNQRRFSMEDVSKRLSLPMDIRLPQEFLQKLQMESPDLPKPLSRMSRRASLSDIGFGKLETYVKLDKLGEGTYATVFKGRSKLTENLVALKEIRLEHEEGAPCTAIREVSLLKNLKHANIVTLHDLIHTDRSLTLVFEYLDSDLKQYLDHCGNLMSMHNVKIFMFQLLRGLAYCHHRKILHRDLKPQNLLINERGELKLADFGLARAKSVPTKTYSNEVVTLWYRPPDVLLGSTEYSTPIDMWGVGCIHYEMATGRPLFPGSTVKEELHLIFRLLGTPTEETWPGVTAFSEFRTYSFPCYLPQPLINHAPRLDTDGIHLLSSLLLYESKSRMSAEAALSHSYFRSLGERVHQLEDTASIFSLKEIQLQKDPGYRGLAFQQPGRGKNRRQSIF

inhibition [1]: 20%
fold change (FC) [2]: 0
inhibition [3]: 8%
Structure (SMILES): CNC(=O)c1ccccc1Oc1nc(Nc2cc(OC)c(OC)c(OC)c2)ncc1Br

fold change (FC) [4]: 0
inhibition [5]: 0%
fold change (FC) [6]: 0
inhibition [7]: 23%
inhibition [8]: 0%
inhibition [9]: 0%
Structure (SMILES): O=C(N[C@@H](C1CC1)C(F)(F)F)c1cc(-c2cnn3cc(-c4ccc(F)cc4)cnc23)cs1

fold change (FC) [10]: 0
inhibition [11]: 23%
fold change (FC) [12]: 0
inhibition [13]: 0%
fold change (FC) [14]: 0.01
IC50 [15]: 1.6 nM
fold change (FC) [16]: 0
fold change (FC) [17]: 0.76
fold change (FC) [18]: 0
Structure (SMILES): CC(C)[C@H](NC(=O)c1cc(-c2cnn3cc(-c4ccc(OCCN5CCCCC5)cc4)cnc23)cs1)C(F)(F)F
